Consider 23 compounds from ChEMBL document CHEMBL1151934, “Exploration and optimization of substituted triazolothiadiazines and triazolopyridazines as PDE4 inhibitors” (Bioorg Med Chem Lett, 2009).

Active and inactive are the calls of the source. The rule behind the calls is not given here.

Data set [1] concerns the target 3',5'-cyclic-AMP phosphodiesterase 4A (Homo sapiens, UniProt P27815). Description: Inhibition of human PDE4A by IMAP fluorescence polarization technology. In general terms: Fluorescence polarisation rises when a labelled molecule tumbles more slowly, as on binding a larger partner.
Data set [2] in a line: Intrinsic clearance in rat microsomes. It is filed as ADME, Microsome.
A short description of data set [3]: Metabolic stability in rat assessed as half life. It is filed as ADME, organism-based. The note with it: in vivo.
Data set [4] has as its target cAMP and cAMP-inhibited cGMP 3',5'-cyclic phosphodiesterase 10A (Homo sapiens, UniProt Q9Y233). Description: Inhibition of PDE10A1.
The target in data set [5] is cGMP-inhibited 3',5'-cyclic phosphodiesterase 3B (Homo sapiens, UniProt Q13370).
Data set [6] addresses T1, cGMP-inhibited 3',5'-cyclic phosphodiesterase 3A (Homo sapiens, UniProt Q14432).
Data set [7] can be described thus: Inhibition of PDE4 expressed in HEK293 cells coexpressing G-protein coupled receptor and cyclic nucleotide gated ion channel by fluorescence assay. It is filed as cell-based. The gist of the method:
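PDE4-expressing reporter cells plated at 1000 cells/well in DMEM with penicillin/streptomycin and 2%, 5%, 10% or 20% fetal calf serum, 12 hr at 37 °C, 5% CO₂. Membrane potential dye 1 hr at room temperature, then compound pin-transferred from DMSO serial dilutions (final DMSO under 0.5%). Tested in duplicate.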

Data set [8] has as its target Beta-2 adrenergic receptor (Homo sapiens) (UniProt P07550). The experiment in a line: Inhibition of beta2 adrenergic receptor expressed in HEK293 cells co-transfected with PKA fragments Reg-F[1] and cat-F[2]-fused renilla luciferase assessed as effect on receptor regulated increase in cAMP accumulation at 100 uM after 30 mins by protein-fragment complementation assay. It is filed as functional, cell-based. The gist of the method:
(§1)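 Stable β2AR-HEK293 cells grown in DMEM with 10% fetal bovine serum and transiently transfected with the Rluc PCA PKA reporter. Compounds added 48 h after transfection. Medium exchanged for PBS and bioluminescence read on a luminometer immediately after treatment.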

Data set [9] shares this target. The experiment in a line: Inhibition of beta2 adrenergic receptor expressed in HEK293 cells co-transfected with PKA fragments Reg-F[1] and cat-F[2]-fused renilla luciferase assessed as effect on receptor regulated increase in cAMP accumulation at 10 uM after 30 mins by protein-fragment complementation assay. It is filed as functional, cell-based. A digest of the protocol: as §1
In general terms: Changes in cAMP serve as a functional read-out for many G protein-coupled receptors.

Data set [10] concerns the target cGMP-dependent 3',5'-cyclic phosphodiesterase (Homo sapiens) (UniProt O00408). The experiment in a line: Inhibition of PDE2A at 10 uM.
The target in data set [11] is Dual specificity calcium/calmodulin-dependent 3',5'-cyclic nucleotide phosphodiesterase 1A (Homo sapiens) (UniProt P54750). Description: Inhibition of PDE1A at 10 uM.
Data set [12] addresses Beta-2 adrenergic receptor (Homo sapiens) (UniProt P07550). The experiment in a line: Inhibition of beta2 adrenergic receptor expressed in HEK293 cells co-transfected with PKA fragments Reg-F[1] and cat-F[2]-fused renilla luciferase assessed as dissociation of PKA fragments after 2 mins by real time kinetic study relative to inverse agonist ICI-118551. It is filed as functional, cell-based. A digest of the protocol: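 Stable β2AR-HEK293 cells grown in DMEM with 10% fetal bovine serum and transiently transfected with plasmids carrying the Rluc PCA PKA reporter (FuGENE-6). Cells were treated with compounds 48 h after transfection. Immediately after treatment, the medium was exchanged for PBS and bioluminescence was read on a luminometer.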

Data set [13] addresses T2, Dual specificity calcium/calmodulin-dependent 3',5'-cyclic nucleotide phosphodiesterase 1B (Homo sapiens, UniProt Q01064). The experiment in a line: Inhibition of PDE1B at 10 uM.
Data set [14] has as its target T1, cGMP-inhibited 3',5'-cyclic phosphodiesterase 3A. The experiment in a line: Inhibition of PDE3A at 10 uM.
Data set [15] concerns the target T3, 3',5'-cyclic-AMP phosphodiesterase 7B (Homo sapiens, UniProt Q9NP56). The experiment in a line: Inhibition of PDE7B at 10 uM.
For data set [16], the target named is T4, Dual specificity calcium/calmodulin-dependent 3',5'-cyclic nucleotide phosphodiesterase 1C (Homo sapiens, UniProt Q14123). The experiment in a line: Inhibition of PDE1C at 10 uM.
T4 sequence (Q14123 whole entry): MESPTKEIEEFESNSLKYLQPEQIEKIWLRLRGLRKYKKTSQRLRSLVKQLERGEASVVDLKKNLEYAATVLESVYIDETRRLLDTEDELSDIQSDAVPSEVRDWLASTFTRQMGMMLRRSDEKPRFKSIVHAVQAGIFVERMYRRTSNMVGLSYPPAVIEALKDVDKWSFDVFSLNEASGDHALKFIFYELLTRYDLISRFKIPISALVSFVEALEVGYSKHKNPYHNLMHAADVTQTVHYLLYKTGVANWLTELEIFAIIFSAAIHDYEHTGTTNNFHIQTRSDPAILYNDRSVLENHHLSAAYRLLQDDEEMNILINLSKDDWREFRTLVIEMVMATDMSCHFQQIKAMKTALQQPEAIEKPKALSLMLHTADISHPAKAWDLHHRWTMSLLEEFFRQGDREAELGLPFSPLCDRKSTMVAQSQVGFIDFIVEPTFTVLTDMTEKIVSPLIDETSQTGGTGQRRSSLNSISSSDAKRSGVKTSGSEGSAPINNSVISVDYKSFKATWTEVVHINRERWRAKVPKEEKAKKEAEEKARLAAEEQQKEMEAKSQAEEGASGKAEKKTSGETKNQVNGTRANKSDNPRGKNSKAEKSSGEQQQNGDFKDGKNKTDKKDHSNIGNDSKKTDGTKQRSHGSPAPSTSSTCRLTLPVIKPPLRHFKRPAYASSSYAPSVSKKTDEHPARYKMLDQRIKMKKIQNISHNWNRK
In data set [17] the target is T5, High affinity 3',5'-cyclic-AMP phosphodiesterase 7A (Homo sapiens, UniProt Q13946). Description: Inhibition of PDE7A at 10 uM.
T5 sequence (Q13946 whole entry): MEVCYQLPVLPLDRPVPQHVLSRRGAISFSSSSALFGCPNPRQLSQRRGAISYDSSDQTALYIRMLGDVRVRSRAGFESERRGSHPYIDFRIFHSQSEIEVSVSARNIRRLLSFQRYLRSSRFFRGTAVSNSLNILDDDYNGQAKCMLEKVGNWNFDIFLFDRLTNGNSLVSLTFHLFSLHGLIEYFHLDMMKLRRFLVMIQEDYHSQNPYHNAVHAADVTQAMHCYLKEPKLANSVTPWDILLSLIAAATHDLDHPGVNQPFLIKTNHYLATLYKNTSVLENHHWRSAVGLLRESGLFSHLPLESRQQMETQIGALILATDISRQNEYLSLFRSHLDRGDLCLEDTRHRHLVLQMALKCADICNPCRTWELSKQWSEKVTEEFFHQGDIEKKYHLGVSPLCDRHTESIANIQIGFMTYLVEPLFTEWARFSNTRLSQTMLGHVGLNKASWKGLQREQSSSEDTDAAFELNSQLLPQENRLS
Data set [18] addresses cGMP-specific 3',5'-cyclic phosphodiesterase (Homo sapiens) (UniProt O76074). The experiment in a line: Inhibition of PDE5A1 at 10 uM.
Data set [19] is described as follows: Inhibition of PDE4A1A.
Data set [20] has as its target T5, High affinity 3',5'-cyclic-AMP phosphodiesterase 7A. The experiment in a line: Inhibition of PDE7A.
Data set [21] concerns the target T2, Dual specificity calcium/calmodulin-dependent 3',5'-cyclic nucleotide phosphodiesterase 1B.
In data set [22] the target is T4, Dual specificity calcium/calmodulin-dependent 3',5'-cyclic nucleotide phosphodiesterase 1C. Description: Inhibition of PDE1C.
In data set [23] the target is Beta-2 adrenergic receptor (Homo sapiens) (UniProt P07550). The experiment in a line: Inhibition of beta2 adrenergic receptor expressed in HEK293 cells co-transfected with PKA fragments Reg-F[1] and cat-F[2]-fused renilla luciferase assessed as effect on receptor regulated PKA activation at 100 uM after 30 mins by protein-fragment complementation assay. It is filed as cell-based. A digest of the protocol:
as §1

Data set [24] shares this target. The experiment in a line: Inhibition of beta2 adrenergic receptor expressed in HEK293 cells co-transfected with PKA fragments Reg-F[1] and cat-F[2]-fused renilla luciferase assessed as effect on receptor regulated PKA activation at 100 uM after 30 mins by protein-fragment complementation assay in presence of inverse agonist ICI-118551. It is filed as functional, cell-based. A digest of the protocol: as §1

Data set [25] has as its target T3, 3',5'-cyclic-AMP phosphodiesterase 7B. The experiment in a line: Inhibition of PDE7B.

Sequence of Beta-2 adrenergic receptor (Homo sapiens) (P07550 whole entry, looked up, the tested form may be a part): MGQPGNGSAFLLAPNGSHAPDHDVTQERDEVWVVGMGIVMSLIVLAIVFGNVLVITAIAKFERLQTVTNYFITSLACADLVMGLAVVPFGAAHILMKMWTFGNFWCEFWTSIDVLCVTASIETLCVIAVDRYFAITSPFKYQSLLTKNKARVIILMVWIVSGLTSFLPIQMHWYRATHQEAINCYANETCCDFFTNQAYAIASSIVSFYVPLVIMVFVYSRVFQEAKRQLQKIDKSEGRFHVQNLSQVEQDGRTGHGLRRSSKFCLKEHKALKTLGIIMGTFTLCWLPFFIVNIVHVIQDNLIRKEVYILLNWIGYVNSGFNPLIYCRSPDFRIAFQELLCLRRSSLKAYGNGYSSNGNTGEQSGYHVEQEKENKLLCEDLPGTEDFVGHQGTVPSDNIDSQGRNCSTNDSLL
T2 sequence (Q01064 whole entry): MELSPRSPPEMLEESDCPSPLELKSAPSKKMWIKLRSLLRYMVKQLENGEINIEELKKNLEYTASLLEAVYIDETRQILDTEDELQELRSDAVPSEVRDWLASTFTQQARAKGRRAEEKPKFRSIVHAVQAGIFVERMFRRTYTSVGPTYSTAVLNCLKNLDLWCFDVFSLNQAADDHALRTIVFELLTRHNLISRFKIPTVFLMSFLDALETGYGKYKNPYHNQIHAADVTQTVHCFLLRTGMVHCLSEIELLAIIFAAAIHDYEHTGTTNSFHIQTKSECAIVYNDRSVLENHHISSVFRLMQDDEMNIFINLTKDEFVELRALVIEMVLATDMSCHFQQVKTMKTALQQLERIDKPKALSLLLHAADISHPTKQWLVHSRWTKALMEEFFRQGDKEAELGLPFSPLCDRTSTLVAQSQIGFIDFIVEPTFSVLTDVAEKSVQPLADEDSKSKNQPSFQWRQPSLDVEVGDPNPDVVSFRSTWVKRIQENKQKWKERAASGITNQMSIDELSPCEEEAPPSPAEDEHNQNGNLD
T3 sequence (Q9NP56 whole entry): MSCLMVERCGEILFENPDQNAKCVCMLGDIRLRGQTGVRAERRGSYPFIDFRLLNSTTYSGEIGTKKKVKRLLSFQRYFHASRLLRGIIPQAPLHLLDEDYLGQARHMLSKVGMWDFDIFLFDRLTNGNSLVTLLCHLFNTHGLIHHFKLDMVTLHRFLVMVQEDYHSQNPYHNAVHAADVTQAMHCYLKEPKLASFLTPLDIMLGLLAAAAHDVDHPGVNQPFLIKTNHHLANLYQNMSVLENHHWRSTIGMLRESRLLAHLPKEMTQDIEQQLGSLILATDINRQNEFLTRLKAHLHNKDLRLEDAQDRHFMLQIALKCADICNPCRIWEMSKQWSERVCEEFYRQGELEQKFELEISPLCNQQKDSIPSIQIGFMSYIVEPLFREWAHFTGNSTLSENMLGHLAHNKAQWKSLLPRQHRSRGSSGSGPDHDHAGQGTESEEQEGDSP
Sequence of 3',5'-cyclic-AMP phosphodiesterase 4A (P27815 whole entry): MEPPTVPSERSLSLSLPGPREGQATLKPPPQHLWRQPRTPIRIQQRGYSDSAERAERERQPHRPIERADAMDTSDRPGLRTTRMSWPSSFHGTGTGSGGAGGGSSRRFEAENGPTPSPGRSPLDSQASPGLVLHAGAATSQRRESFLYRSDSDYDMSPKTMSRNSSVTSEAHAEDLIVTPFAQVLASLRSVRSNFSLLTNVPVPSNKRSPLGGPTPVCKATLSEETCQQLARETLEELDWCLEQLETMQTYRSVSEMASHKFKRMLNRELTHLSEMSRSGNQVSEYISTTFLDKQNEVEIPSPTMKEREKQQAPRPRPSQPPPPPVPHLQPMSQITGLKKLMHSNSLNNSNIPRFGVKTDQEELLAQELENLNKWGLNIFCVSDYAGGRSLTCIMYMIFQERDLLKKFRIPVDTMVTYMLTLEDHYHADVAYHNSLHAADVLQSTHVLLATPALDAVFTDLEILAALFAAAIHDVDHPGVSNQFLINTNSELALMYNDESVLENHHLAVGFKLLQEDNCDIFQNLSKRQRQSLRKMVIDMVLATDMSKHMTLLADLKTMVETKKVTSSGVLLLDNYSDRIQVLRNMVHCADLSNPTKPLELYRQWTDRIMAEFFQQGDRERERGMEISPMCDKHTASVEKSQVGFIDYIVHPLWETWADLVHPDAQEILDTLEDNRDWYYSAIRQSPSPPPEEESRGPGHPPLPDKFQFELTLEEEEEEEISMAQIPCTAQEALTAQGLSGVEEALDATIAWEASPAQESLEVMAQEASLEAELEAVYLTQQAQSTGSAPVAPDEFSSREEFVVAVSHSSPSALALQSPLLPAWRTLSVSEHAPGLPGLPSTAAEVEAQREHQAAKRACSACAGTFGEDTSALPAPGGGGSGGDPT
T1 sequence (Q14432 whole entry): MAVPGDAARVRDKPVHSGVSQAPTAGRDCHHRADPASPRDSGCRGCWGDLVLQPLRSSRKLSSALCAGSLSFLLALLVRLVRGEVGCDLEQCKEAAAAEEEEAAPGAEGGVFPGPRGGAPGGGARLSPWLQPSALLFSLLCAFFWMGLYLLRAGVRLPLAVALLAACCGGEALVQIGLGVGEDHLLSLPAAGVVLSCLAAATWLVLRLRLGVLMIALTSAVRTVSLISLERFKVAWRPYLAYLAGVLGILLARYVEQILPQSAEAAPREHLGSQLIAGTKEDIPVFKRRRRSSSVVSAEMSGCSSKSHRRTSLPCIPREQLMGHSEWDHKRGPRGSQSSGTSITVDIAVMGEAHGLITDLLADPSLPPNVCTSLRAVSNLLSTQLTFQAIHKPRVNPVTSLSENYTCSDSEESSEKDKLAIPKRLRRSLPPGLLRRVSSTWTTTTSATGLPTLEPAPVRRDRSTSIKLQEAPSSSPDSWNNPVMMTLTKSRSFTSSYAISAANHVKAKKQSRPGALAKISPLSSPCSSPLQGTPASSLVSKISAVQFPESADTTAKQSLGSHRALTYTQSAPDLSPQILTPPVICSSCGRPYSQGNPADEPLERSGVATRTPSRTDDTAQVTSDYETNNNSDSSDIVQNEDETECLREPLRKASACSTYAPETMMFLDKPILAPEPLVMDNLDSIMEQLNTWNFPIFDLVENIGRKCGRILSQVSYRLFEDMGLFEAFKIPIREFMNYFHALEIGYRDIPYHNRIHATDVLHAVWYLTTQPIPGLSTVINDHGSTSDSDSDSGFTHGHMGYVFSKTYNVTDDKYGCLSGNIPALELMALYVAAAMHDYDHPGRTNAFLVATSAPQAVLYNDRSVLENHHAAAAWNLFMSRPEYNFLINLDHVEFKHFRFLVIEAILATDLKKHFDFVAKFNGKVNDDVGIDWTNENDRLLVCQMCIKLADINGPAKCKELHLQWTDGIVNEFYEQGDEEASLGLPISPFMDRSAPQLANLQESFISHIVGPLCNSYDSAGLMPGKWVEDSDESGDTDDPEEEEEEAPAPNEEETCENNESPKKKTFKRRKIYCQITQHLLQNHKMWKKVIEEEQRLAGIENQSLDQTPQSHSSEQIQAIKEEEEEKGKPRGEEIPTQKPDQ

As usually defined, the IC50 is the concentration needed to halve the response being measured. Take `COc1ccc(C2=Nn3c(nnc3-c3ccccc3OC)SC2)cc1O[C@@H]1CCOC1`: in data set [1], the IC50 amounted to 11 nM.
In data set [1], `COc1ccc(C2=Nn3c(nnc3-c3ccccc3OC)SC2)cc1OC1CCCC1` yielded a half-maximal inhibitory concentration (IC50) of 32 nM.
As to `COc1ccc(C2=Nn3c(nnc3-c3ccccc3F)SC2)cc1O[C@@H]1CCOC1`, in data set [1], half-maximal inhibition (IC50) was put at 8.6 nM.
Compound `COc1ccc(C2=Nn3c(nnc3-c3ccccc3F)SC2)cc1OC1CCCC1` came in with a half-maximal inhibitory concentration (IC50) in data set [1] of 33 nM.
Still for that read-out and setting: the figure for `FC(F)Oc1ccc(C2=Nn3c(nnc3-c3ccccc3Cl)SC2)cc1OCC1CC1` is 37 nM.
As a reminder, the microsomal CLint is the rate of metabolic loss divided by the concentration. A lower microsomal CLint goes with slow turnover. As usually defined, the half-life is how long it takes for the measured level to halve. Regarding `COc1ccc(OC)c(-c2nnc3ccc(-c4ccc(OC)c(O[C@H]5CCOC5)c4)nn23)c1`, in data set [2], the intrinsic clearance (microsomal CLint) was > 300 µL/min/mg. Further, in data set [3], the half-life came out at 3 min.
`COc1ccc(C2=Nn3c(nnc3-c3ccccc3F)SC2)cc1OC1CCOC1` (stereo not given) gave an IC50 in [1] of 11 nM.
Broadly, the EC50 is the concentration that produces a half-maximal response. In the case of `COc1ccc(OC)c(-c2nnc3n2N=C(c2ccc(OC)c(OC)c2)CS3)c1`, the concentration for half-maximal inhibition (IC50) in data set [4] (read-out: IC50) amounted to 823 nM; in [5] it was 720 nM; in data set [6] it was 1700 nM. Moreover, the intrinsic metabolic clearance (microsomal CLint) in data set [2] is > 300 µL/min/mg. The same compound showed an EC50 in [7] of 18.7 nM. Also, in data set [3], the half-life turned out to be 3 min.
Take `COc1ccc(C2=Nn3c(nnc3-c3ccccc3Cl)SC2)cc1OC1CCOC1` (stereo not given): the IC50 in data set [1] was 9.8 nM.
Same read-out and setting: next, `COc1ccc(C2=Nn3c(nnc3-c3ccccc3Cl)SC2)cc1OCC1CC1`: 21 nM.
The same measure, in the same setting: the figure for `COc1ccc(C2=Nn3c(nnc3-c3ccccc3OC)SC2)cc1OCC1CC1` is 35 nM.
A word on the inhibition: it is the drop in the measured response relative to a control, in per cent. For `COc1ccc(OC)c(-c2nnc3n2N=C(c2ccc(OC)c(O[C@@H]4CCOC4)c2)CS3)c1`, the inhibition result in data set [8] and in [9] was “Active” throughout. For the same compound, the microsomal CLint in data set [2] is > 300 µL/min/mg. The inhibition was determined as 68% in data set [10]; 36% in data set [11]; 25% in data set [12]; 52% in data set [13]; 56% in [14]; 43% in [15]. Also, the inhibition in [16] is 49%; in [17], 48%; in data set [18] it was 58%. The compound also displayed a concentration giving a half-maximal response (EC50) in data set [7] of 2.3 nM. Moreover, the half-life in data set [3] came to 3 min.
With `COc1ccccc1-c1nnc2n1N=C(c1ccc(OC(F)F)c(OCC3CC3)c1)CS2`, the IC50 in [1] came to 35 nM.
On the same count and under the same terms, the figure for `COc1ccc(C2=Nn3c(nnc3-c3ccccc3OC)SC2)cc1OC1CCOC1` (stereo not given) is 20 nM.
Regarding `COc1ccc(OC)c(-c2nnc3n2N=C(c2ccc(OC)c(OC4CCOC4)c2)CS3)c1` (racemic), in [2], the intrinsic metabolic clearance (microsomal CLint) was > 300 µL/min/mg. The half-life in [3] was found to be 3 min.
Consider `COc1ccc(OC)c(-c2nnc3n2N=C(c2ccc(OC(F)F)c(OCC4CC4)c2)CS3)c1`, for which the microsomal CLint in data set [2] was > 300 µL/min/mg. Further, in [3], the half-life worked out at 3 min.
Compound `COc1ccc(C2=Nn3c(nnc3-c3ccccc3Cl)SC2)cc1OC1CCCC1` yielded an IC50 in data set [1] of 26 nM.
Regarding `COc1ccc(OC)c(-c2nnc3n2N=C(c2ccc(OC)c(OC4CCCC4)c2)CS3)c1`, in [2], the microsomal CLint is > 300 µL/min/mg. For the same compound, in data set [3], the half-life is 3 min.
For `COc1ccc(OC)c(-c2nnc3ccc(-c4ccc(OC)c(O[C@@H]5CCOC5)c4)nn23)c1`, the inhibition entry in data set [8] and in data set [9] was “Active” throughout. The intrinsic clearance (microsomal CLint) in data set [2] was > 300 µL/min/mg. For the same compound, the inhibition in data set [10] was determined as 54%; in data set [11], 32%; in data set [13], 56%; in [14] it was 54%; in data set [15], 35%; in data set [16] it was 74%. Further, the inhibition in data set [17] was 59%; in data set [18], 51%. Moreover, the half-maximal effective concentration (EC50) in data set [7] was 34.2 nM. This compound showed a 50% inhibitory concentration (IC50) in [19] of 0.6 nM. The half-life in [3] turned out to be 3 min.
As to `Fc1ccccc1-c1nnc2n1N=C(c1ccc(OC(F)F)c(OCC3CC3)c1)CS2`, the midpoint of inhibition in data set [1], the IC50, lay at 53 nM.
For the compound `COc1ccc(OC)c(-c2nnc3n2N=C(c2ccc(OC)c(OCC4CC4)c2)CS3)c1`, in [2], the microsomal CLint was > 300 µL/min/mg. Also, the half-life in data set [3] came out at 3 min.
Turning to `COc1ccc(C2=Nn3c(nnc3-c3ccccc3Cl)SC2)cc1O[C@@H]1CCOC1`, inhibition in data set [1] was half-maximal at 3.8 nM (IC50).
For `COc1ccc(C2CNC(=O)C2)cc1OC1CCCC1` (stereo not given) [ROLIPRAM], the half-maximal inhibitory concentration (IC50) result in [4], in [20], in data set [21], in data set [22] and in data set [25] was “Not Active” in each case. Also, the inhibition result in data set [23] was “Active”. In addition, the inhibition result in data set [24] was “inactive”.
